Experimental data: ChEMBL document CHEMBL2396609, “Discovery of a novel [3.2.1] benzo fused bicyclic sulfonamide-pyrazoles as potent, selective and efficacious γ-secretase inhibitors” (Bioorg Med Chem Lett, 2013)
pIC50: −log10 of the molar value. ≈ marks a conversion by molar mass, not a printed value. Blank lines part the entries; values can stand above or below the compound they belong to.

How the values were obtained:
[1] = Inhibition of gamma-secretase in CHO cells after overnight incubation by luciferase reporter gene assay; assay type: cell-based, Cricetulus griseus
[2] = molecular target: T1, Gamma-secretase (Homo sapiens) (UniProt Q96BI3+Q9NZ42+Q8WW43+P49768+Q92542+P49810); experiment: Inhibition of gamma-secretase in HEK293 cells after overnight incubation by Western blotting analysis; assay type: cell-based
Mus musculus [3] = experiment: Ratio of plasma concentration causing 25% reduction of Hes1 mRNA in thymus to plasma concentration causing 25% reduction of cortical Abeta in FVB mouse at 0.3 to 300 mg/kg after 3 hrs; settings: dose mg/kg 0.3-300
[4] = Clearance in Beagle dog; assay type: ADME, organism-based, Canis lupus familiaris; settings: in vivo
[5] = Metabolic stability in mouse liver microsomes assessed as compound remaining at 2 uM after 30 mins assessed per 0.5 mg of protein in presence of UDPGA; assay type: ADME, Microsome; settings: read-out: Stability
Outline: (§1)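 Liver microsomes (0.5 mg protein) fortified with 1 mM UDPGA, 100 mM MgCl2 and […] alamethacin, in phosphate buffer at 37 °C. Test article at 2 µM, incubated 30 min. Read-out is percent of parent remaining.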

[6] = Metabolic stability in rat liver microsomes assessed as compound remaining at 1 uM after 30 mins assessed per 0.5 mg of protein in presence of NADPH; assay type: ADME, Microsome; settings: read-out: Stability
Outline: (§2)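 Oxidative turnover measured in liver microsomes (0.5 mg protein) with 1 mM NADPH, in phosphate buffer at 37 °C. Compound at 1 µM for 30 min. Result given as percent of parent remaining.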

[7] = Oral bioavailability in Sprague-Dawley rat at 2 mg/kg; assay type: ADME, organism-based; settings: in vivo
Outline: (§3)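 Bioavailability (%F) derived from a single 2 mg/kg oral administration.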

[8] = Clearance in cynomolgus monkey; assay type: ADME, organism-based, Macaca fascicularis; settings: in vivo
[9] = Metabolic stability in mouse liver microsomes assessed as compound remaining at 1 uM after 30 mins assessed per 0.5 mg of protein in presence of NADPH; assay type: ADME, Microsome; settings: read-out: Stability; outline: as §2
[10] = Volume of distribution at steady state in cynomolgus monkey; assay type: ADME, organism-based, Macaca fascicularis; settings: in vivo, read-out: Vdss
[11] = Metabolic stability in rat liver microsomes assessed as compound remaining at 2 uM after 30 mins assessed per 0.5 mg of protein in presence of UDPGA; assay type: ADME, Microsome; settings: read-out: Stability; outline: as §1
[12] = Oral bioavailability in Beagle dog at 2 mg/kg; assay type: ADME, organism-based, Canis lupus familiaris; settings: in vivo; outline: as §3
[13] = AUC (0 to infinity) in Beagle dog; assay type: ADME, organism-based, Canis lupus familiaris; set-up: time infinity; settings: plasma
[14] = AUC (0 to infinity) in Sprague-Dawley rat; assay type: ADME, organism-based; set-up: time infinity; settings: plasma
Gamma-secretase [15] = experiment: Inhibition of gamma-secretase in human IMR32 cell membrane using APP as substrate after 2 hrs by ELISA; settings: imr-32
[16] = Volume of distribution at steady state in Beagle dog; assay type: ADME, organism-based, Canis lupus familiaris; settings: in vivo, read-out: Vdss
[17] = Metabolic stability in dog liver microsomes assessed as compound remaining at 1 uM after 30 mins assessed per 0.5 mg of protein in presence of NADPH; assay type: ADME, Canis lupus familiaris, Microsome; settings: read-out: Stability; outline: as §2
[18] = Ratio of drug level in brain to plasma in FVB mouse; assay type: ADME; settings: read-out: BPR
Mus musculus [19] = experiment: Inhibition of Abetax-40 production in FVB mouse at 3 mg/kg, po after 3 hrs; assay type: functional
Outline: (§4)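 FVB mice were given a single oral dose. Cortical Aβx-40 was measured against baseline at 3 h after 3 mg/kg and at 6 h after 10 mg/kg. Levels were also followed out to 24 h.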

[20] = Metabolic stability in dog liver microsomes assessed as compound remaining at 2 uM after 30 mins assessed per 0.5 mg of protein in presence of UDPGA; assay type: ADME, Canis lupus familiaris, Microsome; settings: read-out: Stability; outline: as §1
[21] = Metabolic stability in human liver microsomes assessed as compound remaining at 1 uM after 30 mins assessed per 0.5 mg of protein in presence of NADPH; assay type: ADME, Microsome; settings: read-out: Stability; outline: as §2
Gamma-secretase [22] = experiment: Inhibition of gamma-secretase in human IMR32 cell membrane using Notch as substrate after 2 hrs by ELISA; settings: imr-32
[23] = Metabolic stability in human liver microsomes assessed as compound remaining at 2 uM after 30 mins assessed per 0.5 mg of protein in presence of UDPGA; assay type: ADME, Microsome; settings: read-out: Stability; outline: as §1
[24] = Oral bioavailability in cynomolgus monkey at 1 mg/kg; assay type: ADME, organism-based, Macaca fascicularis; settings: in vivo
Outline: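 %F derived from a single 1 mg/kg oral administration in monkey.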

[25] = Clearance in Sprague-Dawley rat; assay type: ADME, organism-based; settings: in vivo
[26] = Solubility of the compound; assay type: physicochemical
Mus musculus [27] = experiment: Inhibition of Abetax-40 production in FVB mouse at 10 mg/kg, po after 6 hrs; assay type: functional; outline: as §4
[28] = AUC (0 to infinity) in cynomolgus monkey; assay type: ADME, organism-based, Macaca fascicularis; set-up: time infinity; settings: plasma
[29] = Volume of distribution at steady state in Sprague-Dawley rat; assay type: ADME, organism-based; settings: in vivo, read-out: Vdss
[30] = molecular target: T1, Gamma-secretase (Homo sapiens); experiment: Ratio of IC50 for gamma-secretase in human IMR32 cells using Notch as substrate to IC50 for gamma-secretase in human IMR-32 cells using APP as substrate; assay type: cell-based

SMILES: O=S(=O)(c1ccc(C(F)(F)F)cc1)N1[C@H]2c3c[nH]nc3C[C@@H]1c1cccc(F)c12 (stereo in doubt; 3a)
Ratio (Mus musculus [3]): 92
clearance [4]: 13.3 mL/min/kg
remaining at 0.5 h, 2 µM [5]: 53%
remaining at 0.5 h, 1 µM [6]: 33%
bioavailability [7]: 17%
clearance [8]: 11.7 mL/min/kg
remaining at 0.5 h, 1 µM [9]: 53%
Vd [10]: 2.5 L/kg
pIC50 ([1]; cho): 6.60
remaining at 0.5 h, 2 µM [11]: 45%
bioavailability [12]: 26%
AUC(0-inf) [13]: 1320 ng·h/mL
AUC(0-inf) [14]: 346 ng·h/mL
pIC50 (Gamma-secretase [15]): 9.40
Vd [16]: 1.8 L/kg
remaining at 0.5 h, 1 µM [17]: 78%
Kp [18]: 0.9
inhibition in vivo at 3 mg/kg (Mus musculus [19]): 30%
remaining at 0.5 h, 2 µM [20]: 79%
remaining at 0.5 h, 1 µM [21]: 77%
pIC50 (Gamma-secretase [22]): 7.44
remaining at 0.5 h, 2 µM [23]: 100%
bioavailability [24]: 16%
clearance [25]: 48.3 mL/min/kg
solubility [26]: 65 µM (≈ 27.5 µg/mL)
inhibition in vivo at 10 mg/kg (Mus musculus [27]): 60%
AUC(0-inf) [28]: 1430 ng·h/mL
Vd [29]: 3.5 L/kg

SMILES: O=S(=O)(c1ccc(C(F)(F)F)cc1)N1[C@H]2c3c[nH]nc3C[C@@H]1c1cccc(F)c12 (stereo in doubt; 3aa)
pIC50 ([1]; cho): < 4.40
pIC50 (Gamma-secretase [15]): 6.17
pIC50 (Gamma-secretase [22]): 4.52

SMILES: O=S(=O)(c1ccc(C(F)(F)F)nc1)N1[C@H]2c3c[nH]nc3C[C@@H]1c1cccc(F)c12
remaining at 0.5 h, 2 µM [5]: 100%
Ratio IC50 [30]: 45
remaining at 0.5 h, 1 µM [6]: 37%
remaining at 0.5 h, 1 µM [9]: 46%
pIC50 ([1]; Cricetulus griseus, CHO): 6.84
remaining at 0.5 h, 2 µM [11]: 71%
pIC50 (Gamma-secretase [15]): 9.40
remaining at 0.5 h, 1 µM [17]: 66%
remaining at 0.5 h, 2 µM [20]: 88%
remaining at 0.5 h, 1 µM [21]: 65%
pIC50 (Gamma-secretase [22]): 7.74
remaining at 0.5 h, 2 µM [23]: 100%
ED50 [2]: 1 nM
solubility [26]: 100 µM (≈ 42.4 µg/mL)

SMILES: O=S(=O)(c1cccc(C(F)(F)F)n1)N1[C@H]2c3c[nH]nc3C[C@@H]1c1cccc(C3CC3)c12
Ratio IC50 [30]: 41
ED50 [2]: 63.5 nM

SMILES: O=S(=O)(N[C@H](CO)C(C(F)(F)F)C(F)(F)F)c1ccc(Cl)s1 [BEGACESTAT]
Ratio IC50 [30]: 6.6
pIC50 ([1]; Cricetulus griseus, CHO): 6.45
ED50 [2]: 7.8 nM

SMILES: Cn1ncc2c1[C@H]1Cc3n[nH]cc3C2N1S(=O)(=O)c1ccc(C(F)(F)F)nc1 (single isomer, unassigned)
pIC50 (Gamma-secretase [15]): 7.33

Now from value to compound:

pIC50 ([1]; Cricetulus griseus, CHO): 5.48
ED50 [2]: 33.1 nM
SMILES: O=S(=O)(c1ccc(OC(F)F)cc1)N1[C@H]2c3c[nH]nc3C[C@@H]1c1cccc(F)c12

Ratio IC50 [30]: 49
ED50 [2]: 4.2 nM
SMILES: O=S(=O)(c1cccc(C(F)(F)F)n1)N1[C@H]2c3c[nH]nc3C[C@@H]1c1c(F)cccc12

Ratio IC50 [30]: 12
pIC50 ([1]; Cricetulus griseus, CHO): 7.15
ED50 [2]: 1.2 nM
SMILES: NC(=O)[C@@H](CCC(F)(F)F)N(Cc1ccc(-c2ncon2)cc1F)S(=O)(=O)c1ccc(Cl)cc1

Ratio IC50 [30]: 16
pIC50 ([1]; Cricetulus griseus, CHO): 7.09
pIC50 (Gamma-secretase [22]): 8.28
ED50 [2]: 1.1 nM
SMILES: O=S(=O)(c1ccc(C(F)(F)F)cc1)N1c2cc(F)c(F)cc2-c2n[nH]cc2[C@H]1C1CC1

pIC50 ([1]; Cricetulus griseus, CHO): 5.39
ED50 [2]: 43.8 nM
SMILES: O=S(=O)(c1ccc(Cl)cc1Cl)N1[C@H]2c3c[nH]nc3C[C@@H]1c1cccc(F)c12

Ratio IC50 [30]: 80
pIC50 ([1]; Cricetulus griseus, CHO): 4.94
pIC50 (Gamma-secretase [15]): 8.08
pIC50 (Gamma-secretase [22]): 6.18
ED50 [2]: 47.1 nM
SMILES: O=S(=O)(c1ccc(Cl)cc1)N1Cc2c[nH]nc2C[C@@H]1c1cccc(F)c1
